Our source for the Activity, IC50 and Kb values is ChEMBL document CHEMBL1122841, “Structure-activity relationships among benextramine-related tetraamine disulfides at peripheral alpha-adrenoreceptors” (J Med Chem, 1985).

For one test, the target named is Adrenergic receptor alpha (Rattus norvegicus) (UniProt P15823+P23944+P43140+P22086+P19328+P22909). In words: Antagonistic blocking activity at alpha adrenergic receptor by NE induced contractions of the epididymal portion of isolated rat vas deferens at the dose of 20 uM. The class given is functional, tissue-based. Also noted: scale not given: the % may be the effect or the level left. The method in brief:
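Epididymal portion of isolated rat vas deferens under 1.0 g tension in PSS (mM: NaCl 118, KCl 4.7, CaCl2 2.52, MgCl2 3.57, KH2PO4 1.54, NaHCO3 12.5, glucose 11.1). Antagonist at 20 µM for 30 min, then 30-min wash. Value is the percent decrease of maximum contraction to 100 µM NE versus control, mean ± SEM; n = 3–7.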
Consider `c1ccc2c(CNCCCCCCNCCSSCCNCCCCCCNCc3cccc4ccccc34)cccc2c1`, for which the Activity was 22%.

With `Cc1ccc(CNCCCCCCNCCSSCCNCCCCCCNCc2ccc(C)o2)o1`, the Activity amounted to 100%.

For `c1cncc(CNCCCCCCNCCSSCCNCCCCCCNCc2cccnc2)c1`, the Activity was 13%.

`Clc1cc(Cl)cc(CNCCCCCCNCCSSCCNCCCCCCNCc2cc(Cl)cc(Cl)c2)c1` showed an Activity of 44%.

On to `COc1cccc([N+](=O)[O-])c1CNCCCCCCNCCSSCCNCCCCCCNCc1c(OC)cccc1[N+](=O)[O-]`, for which the Activity came out at 42%.

`O=[N+]([O-])c1ccc(CNCCCCCCNCCSSCCNCCCCCCNCc2ccc([N+](=O)[O-])cc2)cc1`: the Activity came to 41%.

For the molecule `O=[N+]([O-])c1cccc(CNCCCCCCNCCSSCCNCCCCCCNCc2cccc([N+](=O)[O-])c2)c1`, the Activity was 49%.

Take `CS(=O)(=O)c1ccccc1CNCCCCCCNCCSSCCNCCCCCCNCc1ccccc1S(C)(=O)=O`: the Activity is 35%.

Turning to `c1coc(CNCCCCCCNCCSSCCNCCCCCCNCc2ccco2)c1`, the Activity came out at 100%.

For `c1ccc2cc(CNCCCCCCNCCSSCCNCCCCCCNCc3ccc4ccccc4c3)ccc2c1`, the Activity came to 27%.

Turning to `COc1c(C)cccc1CNCCCCCCNCCSSCCNCCCCCCNCc1cccc(C)c1OC`, the Activity is 59%.

Turning to `Clc1ccc(CNCCCCCCNCCSSCCNCCCCCCNCc2ccc(Cl)cc2Cl)c(Cl)c1`, the Activity was 54%.

In turn, `c1ccc2c(CNCCCCCCNCCSSCCNCCCCCCNCc3ccnc4ccccc34)ccnc2c1` had an Activity of 32%.

For `COc1ccc(CNCCCCCCNCCSSCCNCCCCCCNCc2ccc(OC)c(OC)c2[N+](=O)[O-])c([N+](=O)[O-])c1OC`, the Activity worked out at 27%.

Molecule `Brc1ccc(CNCCCCCCNCCSSCCNCCCCCCNCc2ccc(Br)cc2)cc1` registered an Activity of 34%.

In turn, `O=[N+]([O-])c1cc(O)c(O)cc1CNCCCCCCNCCSSCCNCCCCCCNCc1cc(O)c(O)cc1[N+](=O)[O-]` yielded an Activity of 99%.

Molecule `COc1cc(CNCCCCCCNCCSSCCNCCCCCCNCc2cc(OC)c(OC)cc2[N+](=O)[O-])c([N+](=O)[O-])cc1OC` yielded an Activity of 47%.

The molecule `c1ccc(CNCCCCCCNCCSSCCNCCCCCCNCc2ccccn2)nc1` registered an Activity of 78%.

In turn, `c1csc(CNCCCCCCNCCSSCCNCCCCCCNCc2cccs2)c1` gave an Activity of 80%.

`Clc1ccc(CNCCCCCCNCCSSCCNCCCCCCNCc2ccc(Cl)cc2)cc1` returned an Activity of 50%.

Consider `Brc1ccccc1CNCCCCCCNCCSSCCNCCCCCCNCc1ccccc1Br`, for which the Activity is 58%.

Molecule `Clc1ccc(CNCCCCCCNCCSSCCNCCCCCCNCc2ccc(Cl)c(Cl)c2)cc1Cl` gave an Activity of 39%.

The molecule `c1cc(CNCCCCCCNCCSSCCNCCCCCCNCc2ccsc2)cs1` had an Activity of 17%.

Consider `Fc1ccc(CNCCCCCCNCCSSCCNCCCCCCNCc2ccc(F)cc2)cc1`, for which the Activity amounted to 100%.

On to `COc1ccccc1CNCCCCCCNCCSSCCNCCCCCCNCc1ccccc1OC` [BENEXTRAMINE], for which the Activity came out at 100%.

The molecule `c1ccc2ncc(CNCCCCCCNCCSSCCNCCCCCCNCc3cnc4ccccc4c3)cc2c1` came in with an Activity of 36%.

Take `Cn1cccc1CNCCCCCCNCCSSCCNCCCCCCNCc1cccn1C`: the Activity is 100%.

In the case of `Brc1cccc(CNCCCCCCNCCSSCCNCCCCCCNCc2cccc(Br)c2)c1`, the Activity stood at 58%.

With `CSc1ccccc1CNCCCCCCNCCSSCCNCCCCCCNCc1ccccc1SC`, the Activity was determined as 66%.

Molecule `O=[N+]([O-])c1c(CNCCCCCCNCCSSCCNCCCCCCNCc2ccc(O)c(O)c2[N+](=O)[O-])ccc(O)c1O` showed an Activity of 17%.

On to `c1cc(CNCCCCCCNCCSSCCNCCCCCCNCc2ccncc2)ccn1`, for which the Activity was 11%.

The molecule `Fc1cccc(CNCCCCCCNCCSSCCNCCCCCCNCc2cccc(F)c2)c1` registered an Activity of 73%.

For the molecule `Clc1cccc(CNCCCCCCNCCSSCCNCCCCCCNCc2cccc(Cl)c2)c1`, the Activity was 46%.

The molecule `Fc1ccccc1CNCCCCCCNCCSSCCNCCCCCCNCc1ccccc1F` returned an Activity of 55%.

`O=[N+]([O-])c1ccccc1CNCCCCCCNCCSSCCNCCCCCCNCc1ccccc1[N+](=O)[O-]` had an Activity of 51%.

For the molecule `c1c[nH]c(CNCCCCCCNCCSSCCNCCCCCCNCc2ccc[nH]2)c1`, the Activity was 100%.

Another test deals with Adrenergic receptor alpha. In words: Inhibitory activity against alpha adrenergic receptor in rat.
A word on the IC50: it is the concentration that gives 50% inhibition. The molecule `COc1ccccc1CNCCCCCCNCCSSCCNCCCCCCNCc1ccccc1OC` [BENEXTRAMINE] came in with an IC50 of 4.02 µM.

The species named for a further test is Rattus norvegicus. In words: Antimuscarinic activity against carbachol induced response in rat jejunum. It is filed as functional. In a few lines:
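Rat jejunum under 1.0 g tension in the same PSS, stabilised with submaximal agonist doses. Cumulative carbachol curves used about 3-fold steps and force-transducer recording. After about 15 min rest, antagonist (10–100 µM) was incubated 30 min and the curve repeated. Dose ratios were taken before and after a 30-min wash; mean ± SEM of 5–6 observations.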
For `COc1ccccc1CNCCCCCCNCCSSCCNCCCCCCNCc1ccccc1OC` [BENEXTRAMINE], the Kb worked out at 2.01 µM.

Consider `c1c[nH]c(CNCCCCCCNCCSSCCNCCCCCCNCc2ccc[nH]2)c1`, for which the Kb amounted to 5.25 µM.

The next test concerns the target Adrenergic receptor alpha. In words: Inhibitory activity against alpha adrenergic receptor. It is filed as protein assay.
For `c1c[nH]c(CNCCCCCCNCCSSCCNCCCCCCNCc2ccc[nH]2)c1`, the IC50 turned out to be 0.9 µM.
